MEKK2mut PB1 HTS = signal of MEK5 binding to mutant human MEKK2 PB1 domain; bead flow cytometry, Alexa488-MEK5 binding to MEKK2 mutant; percent response, % at 10 µM; 290,000 tested, 0.35% active; in the data active = percent response above about 24%, passing the limit was not always enough
UBC13 polyUb = inhibitors of human UBC13 polyubiquitin chain formation; TR-FRET; AID 485273; inhibition, % at 20 µM; P61088; 330,000 tested, 0.47% active; in the data active = inhibition above about 45%, passing the limit was not always enough
Apaf-1 inh = blocks human Apaf-1 apoptosome activity. O14727. reconstituted apoptosome caspase-3 activity, DEVD-Rh110 fluorescence. inhibition, % at 20 µM. AID 489030. 330,000 tested, 0.71% active; active = inhibition of at least 40% at 20 µM;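 note: plate controls were DMSO wells for no effect and DEVD-CHO caspase inhibitor wells for full effect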
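System – cell-free apoptosome with Apaf-1, procaspase-3 and caspase-9 · Buffer or medium – pH 7.5 Hepes buffer with CHAPS, BSA, DTT · Also added – cytochrome c with DEVD-Rh110 · Times – 30 min compound preincubation, 50 min activation, room temperature · Technique – Rh110 fluorescence intensity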
MEKK3 PB1 HTS = modulators (inhibitors or enhancers) of MEK5 binding to human MEKK3 PB1 domain; Q99759; bead-based flow cytometry, Alexa488-MEK5 binding to MEKK3; actives lie on both sides; 0 = blocked by unlabeled MEK5, 100 = vehicle; binding response (% of control), % at 10 µM; 290,000 tested, 1.4% active;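 active = binding response more than 3 SD above or below the average of its plate-row segment, actives on both sides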;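 note: Alexa488 bead fluorescence after subtracting the streptavidin-only scavenger bead signal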
Target sequence (Q99759 whole entry, looked up, the tested form may be a part): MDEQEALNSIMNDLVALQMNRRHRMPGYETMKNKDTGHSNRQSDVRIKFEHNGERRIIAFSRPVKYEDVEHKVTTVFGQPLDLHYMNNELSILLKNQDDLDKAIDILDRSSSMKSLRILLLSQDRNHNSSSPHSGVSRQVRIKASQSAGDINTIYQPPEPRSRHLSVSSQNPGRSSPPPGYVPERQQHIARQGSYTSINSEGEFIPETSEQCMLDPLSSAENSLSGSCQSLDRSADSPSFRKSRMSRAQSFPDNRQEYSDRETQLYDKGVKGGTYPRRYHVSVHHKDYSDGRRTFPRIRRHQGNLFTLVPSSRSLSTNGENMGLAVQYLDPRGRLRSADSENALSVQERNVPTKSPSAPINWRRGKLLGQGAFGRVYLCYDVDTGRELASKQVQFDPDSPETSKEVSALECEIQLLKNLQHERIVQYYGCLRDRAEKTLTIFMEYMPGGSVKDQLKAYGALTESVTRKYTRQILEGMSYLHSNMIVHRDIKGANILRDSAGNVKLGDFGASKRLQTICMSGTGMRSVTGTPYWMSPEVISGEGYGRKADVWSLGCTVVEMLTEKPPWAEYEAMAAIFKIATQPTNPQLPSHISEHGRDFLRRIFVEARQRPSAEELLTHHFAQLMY
DSG3 Ab inh = inhibitors of pemphigus antibody binding to human desmoglein-3; P32926; DSG3-coupled beads, scFv-anti-DSG3-GFP binding, flow cytometry; active compounds read low; binding (percent of control), % at 10 µM; 310,000 tested, 0.48% active;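 active = binding more than 3 SD below its plate's average and above zero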;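 note: hits lower antibody fragment binding to DSG3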
MEKK2 WT-MEK5 = raises or lowers MEK5 binding to wildtype human MEKK2 PB1 domain. bead flow cytometry, Alexa488-MEK5 binding to MEKK2 WT; actives lie on both sides. binding response (% of control), % at 10 µM. 290,000 tested, 1.1% active. AID 1531; in the data active = binding response below about 67% or above about 130%
MEKK2wt confirm = raises or lowers MEK5 binding to wildtype human MEKK2, retest; bead flow cytometry, Alexa488-MEK5 binding to MEKK2 WT; actives lie on both sides; 5,900 tested, 2.4% active; binding response (% of control), % at 10 µM; shares compounds with MEKK3 PB1 HTS; in the data active = binding response below about 16% or above about 210%; inactive = in between
MEKK2mut-MEK5 = signal of MEK5 binding to mutant human MEKK2, retest; shares compounds with MEKK3 PB1 HTS; bead flow cytometry, Alexa488-MEK5 binding to MEKK2 mutant; percent response, % at 10 µM; 5,900 tested, 2% active; in the data active = percent response mostly above about 71%, no sharp cut-off; inactive = mostly below about 38%;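 note: higher means compound restores mutant binding toward wildtype level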
MEKK3-MEK5 inh = confirmation of inhibitors of MEK5 binding to human MEKK3 | shares compounds with MEKK3 PB1 HTS | bead flow cytometry, Alexa488-MEK5 binding to MEKK3; active compounds read low | binding response (% of control), % at 10 µM | 5,900 tested, 1.8% active | AID 1894;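 active = binding response below 72% of control, or above a set upper limit, though filed actives all read lower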;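 note: 100% = DMSO only wells and 0% = binding blocked by excess unlabeled MEK5; lower values mean stronger disruption of MEK5 binding to MEKK3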
Active calls of the source: *; . = no result given; [ ] = remark or other dose. Rows were chosen to be rich in hits. Some 3.2% of all compounds tested hit in one or more screens of this group.

SMILES	MEKK2mut PB1 HTS	UBC13 polyUb	Apaf-1 inh	MEKK3 PB1 HTS	DSG3 Ab inh	MEKK2 WT-MEK5	MEKK2wt confirm	MEKK2mut-MEK5	MEKK3-MEK5 inh
CC1CCCCN1C(=O)c1ccc(Br)o1 (stereo not drawn)	9.0	1.2	3.1	105.0	.	109.0	.	.	.
CCn1cc(CN2CCC(n3nccc3NC(=O)CCOc3ccccc3)CC2)c(C)n1	8.0	7.2	-3.9	104.0	103.8	115.0	.	.	.
O=C1c2ccccc2C(=O)N1CCCCSc1nc2ccccc2c(=O)n1CCCN1CCOCC1	6.0	14.3	15.6	143.0*	99.5	135.0	107.0	-1.0	102.0
COc1ccc(OC)c(/C=C/C(=O)OCC(=O)NCc2cccs2)c1	.	0.2	16.5	.	91.9	.	.	.	.
CC1(C)CC2CC(C)(CN2C(=O)C23CCC(C)(C(=O)C2)C3(C)C)C1 (stereo not drawn)	0.0	-4.8	3.7	128.0*	103.5	102.0	92.0	-8.0	97.0
CCCNC(=S)NC1CC2CCC(C1)N2Cc1ccccc1 (stereo not drawn)	-11.0	-6.2	-14.8	82.0*[inhibitor]	97.3	88.0	101.0	1.0	98.0
Cc1ccc(OCCC(=O)Nc2ccc(C)c(F)c2)cc1	-5.0	8.0	-0.5	100.0	100.8	102.0	.	.	.
CC(C)C(C(=O)Nc1ccc(S(N)(=O)=O)cc1)N1C(=O)c2ccccc2C1=O (stereo not drawn)	-10.0	2.5	0.9	56.0*[inhibitor]	104.2	70.0	96.0	-4.0	101.0
CCC12CC3CC(C1)CC(C(=O)Nc1nn[nH]n1)(C3)C2	-9.0	1.2	-4.6	88.0	128.5	90.0	.	.	.
COc1cc(/C=C/C(=O)OCC(=O)Nc2ccc3[nH]c(=O)[nH]c3c2)ccc1OC(F)F	.	.	.	.	94.3	.	.	.	.
COCCCNC(=O)c1ccc2c(c1)OCO2	-7.0	6.0	-2.3	67.0*[inhibitor]	.	73.0	100.0	-3.0	103.0
O=C(NCCCN1CCCCCC1)c1ccc(CS(=O)(=O)Cc2ccccc2F)o1	28.0*	.	.	83.0	114.2	200.0*	179.0	41.0	75.0
O=S(=O)(c1ccc(Cl)cc1)N1CCCc2ccccc21	2.0	6.9	19.3	100.0	93.3	103.0	.	.	.
CCc1cccc(CC)c1NC(=O)COC(=O)c1ccccc1-c1nc2ccccc2s1	-2.0	5.1	27.9	48.0*[inhibitor]	103.8	72.0	93.0	-6.0	102.0
O=C(Nc1ccc(Cl)c(Cl)c1)c1ccc(Cl)c(Cl)c1	56.0*	-1.2	4.9	97.0	99.5	162.0*	142.0	16.0	105.0
CC1(C)CC(=O)C(C=NCCN2CCN(C(=S)Nc3ccccc3)CC2)=C(O)C1	-14.0	-3.9	5.9	3.0*[inhibitor]	.	3.0*[inhibitor]	102.0	5.0	103.0
CN(C)c1ccc([C@@H]2[C@@H]([N+](=O)[O-])[C@H]3C=Cc4ccccc4N3[C@H]2C(=O)c2ccc(Cl)cc2)cc1	6.0	-88.1	29.4	80.0	101.8	1.0*[inhibitor]	92.0	-3.0	94.0
CCOC(=O)c1ccc(NC(=O)c2nn(CC)cc2Br)cc1	-39.0	0.3	-16.8	0.0*[inhibitor]	110.2	-4.0*[inhibitor]	101.0	-2.0	101.0
O=C(OCCCOC(=O)c1ccccc1O)c1ccccc1O	10.0	2.6	18.5	107.0	.	114.0	.	.	.
Cc1ccc(S(=O)(=O)Nc2ccc(NC(=O)Nc3cccc(C(F)(F)F)c3)cc2)cc1	54.0*	-16.5	29.8	109.0	.	171.0*	176.0	36.0	97.0
Cc1cc(C)cc(NS(=O)(=O)c2ccc(NC(=S)Nc3ccccc3)cc2)c1	1.0	10.4	4.2	102.0	96.1	130.0	.	.	.
O=C(CC1(CC(=O)N2CCOCC2)CCCC1)Nc1ccc(F)cc1	.	-5.6	9.6	.	125.8	.	.	.	.
C=CCNC(=O)c1ccc(-n2cccc2)cc1	5.0	6.3	-12.8	138.0*	99.4	122.0	99.0	-3.0	101.0
Cc1ccc(C)c2[nH]c(=O)c(CN(CCN3CCCC3)C(=O)Nc3cccc(Cl)c3)cc12	41.0*	23.4	17.5	110.0	125.6	153.0*	154.0	35.0	103.0
N/C(=N\OC(=O)C(c1ccccc1)c1ccccc1)c1ccccn1	1.0	-0.8	3.4	2.0*[inhibitor]	108.3	2.0*[inhibitor]	97.0	-7.0	99.0
SMILES	MEKK2mut PB1 HTS	UBC13 polyUb	Apaf-1 inh	MEKK3 PB1 HTS	DSG3 Ab inh	MEKK2 WT-MEK5	MEKK2wt confirm	MEKK2mut-MEK5	MEKK3-MEK5 inh
Cc1nn(C)c(C(=O)Sc2cccc(Cl)c2)c1[N+](=O)[O-]	28.0	-3.4	-15.8	133.0*	97.9	115.0	97.0	-6.0	97.0
COc1ccccc1NC(=O)CSc1nc2n[nH]c(C)c2c(=N)n1-c1ccccc1Cl	18.0	34.2	-3.0	95.0	100.8	140.0*	139.0	21.0	105.0
Cc1ccc2nc(N(CCCN(C)C)C(=O)c3ccc(S(=O)(=O)N(C)C)cc3)sc2c1	0.0	35.1	6.8	94.0	.	102.0	.	.	.
COCCCNC(=O)c1ccc2nc(Cc3ccc(OC)cc3)oc2c1	-15.0	6.7	-12.7	38.0*[inhibitor]	96.5	16.0*[inhibitor]	104.0	2.0	104.0
O=C(CCCC(=O)N(CC(=O)NC1CCCC1)C1CCCC1)Nc1ccccn1	-12.0	-5.1	5.1	72.0*[inhibitor]	109.5	87.0	-1.0*[inhibitor]	-3.0	98.0
O=C(O)CCC(=O)N1N=C(c2c(-c3ccccc3)c3cc(Cl)ccc3[nH]c2=O)CC1c1cccs1 (stereo not drawn)	1.0	-3.9	15.5	134.0*	93.6	105.0	102.0	-3.0	101.0
CCc1ccc(C(C(=O)NC2CCCCC2)N(C(=O)c2csnn2)C2CC2)cc1 (stereo not drawn)	-3.0	-4.6	16.4	103.0	92.3	98.0	.	.	.
O=c1c(-c2ccc3c(c2)OCCO3)coc2cc(OC3OC(CO)C(O)C(O)C3O)ccc12 (stereo not drawn)	-11.0	10.2	-16.7	44.0*[inhibitor]	90.7	46.0*[inhibitor]	97.0	-5.0	103.0
OCCN(CCO)CC(O)COc1ccc(Br)cc1 (stereo not drawn)	3.0	3.2	-0.3	94.0	107.9	97.0	.	.	.
C=C1c2cccc(C(F)(F)F)c2O[C@H](C(=O)OCC)[C@H]1OC	.	.	8.2	.	103.7	.	.	.	.
CC(=O)NC(C)c1cc(Cl)c2cccnc2c1O (stereo not drawn)	.	0.5	-9.3	.	107.3	.	.	.	.
Cc1ccc(C)c(S(=O)(=O)N2CCN(C(=O)[C@H](C)N3C(=O)C4CC=CCC4C3=O)CC2)c1 (stereo partly drawn)	.	-0.5	-2.1	.	102.7	.	.	.	.
